Screening data deposited in PubChem BioAssay by several laboratories.
Only some compounds are listed: those with a hit (about 2.9% of all), similar ones and a draw of the others.
MT stabilizer = microtubule stabilizers in HeLa cells. AID 2205. 0.83% of 200,000 active. HeLa tubulin immunostaining HCS, 24 h; share of cells brighter than vehicle mean+2SD. % tubulin-high responders, % at 10 µM;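 active = plate Z-score above 3 for both tubulin-high and condensed-nucleus cell shares, with cell loss under 80%, at 10 µM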;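 also: anti alpha tubulin signal scored within the nucleus-defined area of each cell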
Autophagy HCS = modulators of autophagy; 0.98% of 190,000 active; MEF GFP-LC3 puncta imaging; test concentration mostly 10 µM; calls only at 10 µM (by protocol);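 active = percentage of spot-positive cells more than 3 SD above its plate mean, without a fluorescence outlier flag or 80% toxicity; inconclusive = no clear call, values can overlap the other calls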
bCat nuc transl = modulators of beta-catenin nuclear translocation; HeLa beta-catenin nuclear translocation, immunofluorescence imaging; nuclear translocation activity, % at 5 µM; 0.3% of 190,000 active; AID 1665;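 active = nuclear translocation activity above 50% at 5 µM, with a well cell count of 50 or more; inconclusive = wells under 50 cells across six images, flagged as toxic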;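 also: per-cell ratio of nuclear to cytoplasmic median beta-catenin stain intensity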
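Test system: HeLa cells, endogenous beta-catenin; Compound: single 5 µM dose plus 0.02–20 µM confirmation series; Times: compound exposure 24 h at 37°C; Signal: fluorescence imaging of beta-catenin antibody stain plus DAPI; Read-out: % activation, nuclear-to-cytoplasmic median beta-catenin signal ratio per cell.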
Insulin prom up = MIN6 insulin promoter up-regulation; z-score at 5 µM; 0.3% of 190,000 active; MIN6 insulin promoter-GFP reporter, high-content imaging; stronger effect = higher value;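 active = z-score above 3 at 5 µM with at least 500 cells counted in the well; inconclusive = wells under 500 cells, flagged as cytotoxic or low count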
Wee1 stabilizer = blocks degradation of human Wee1 kinase; P30291; HeLa Luc-Wee1K328M stability, luciferase luminescence; 100% = proteasome inhibitor MG132 effect; reporter increase, % at 5 µM; 1.2% of 220,000 active;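 active = activation above the mean of all tested compounds plus 3 SD, set per screening run, cut at about 8.8% in these data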;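 also: cells exposed to compound for 20 h before luminescence read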
Target sequence (P30291 whole entry K328M): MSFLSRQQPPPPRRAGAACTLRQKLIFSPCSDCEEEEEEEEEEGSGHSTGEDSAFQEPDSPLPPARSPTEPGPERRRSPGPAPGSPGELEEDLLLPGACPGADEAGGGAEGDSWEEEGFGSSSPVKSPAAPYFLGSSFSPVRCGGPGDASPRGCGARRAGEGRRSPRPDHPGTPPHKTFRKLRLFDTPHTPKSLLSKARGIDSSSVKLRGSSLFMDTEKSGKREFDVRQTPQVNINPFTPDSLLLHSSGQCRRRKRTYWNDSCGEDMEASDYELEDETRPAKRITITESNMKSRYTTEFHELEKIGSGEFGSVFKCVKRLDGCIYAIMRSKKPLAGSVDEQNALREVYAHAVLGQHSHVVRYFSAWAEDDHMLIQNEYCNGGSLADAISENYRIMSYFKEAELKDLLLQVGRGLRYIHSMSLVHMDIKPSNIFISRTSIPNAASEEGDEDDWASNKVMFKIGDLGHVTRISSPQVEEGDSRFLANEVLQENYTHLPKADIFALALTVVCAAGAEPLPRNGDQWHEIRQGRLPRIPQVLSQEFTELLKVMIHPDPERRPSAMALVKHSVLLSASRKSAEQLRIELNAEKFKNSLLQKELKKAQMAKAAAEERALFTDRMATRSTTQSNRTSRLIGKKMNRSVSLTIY
Numbers stand for hits; - = inactive; ? = inconclusive; . = not tested or not shown; + = active, no number.

SMILES | MT stabilizer | Autophagy HCS | bCat nuc transl | Insulin prom up | Wee1 stabilizer
Cc1ccccc1CNCc1cccnc1 | - | - | - | - | -
COc1cc(OC)c(C2=NOC(C(=O)NCc3cccs3)C2)cc1Cl (stereo not given) | 19.4 | - | - | - | 9.6
O=C1CN(C(=O)COC(=O)c2ccccc2NC(=O)c2ccco2)c2ccccc2N1 | - | - | . | - | -
COc1ccc(/C=N/NC(=O)COc2cc(C)cc(C)c2)cc1COC(C)=O | - | - | . | - | -
CCCCCCc1nnc(N)s1 | - | - | . | - | -
COc1ccc(N(C(=O)CCl)C(C)(C(=O)Nc2c(C)cccc2C)c2ccccn2)cc1 (stereo not given) | - | - | - | - | -
O=C(NCc1ccco1)c1ccc(COc2ccccc2Cl)cc1 | - | - | - | - | 13.1
O=C(Nc1ccccc1)N1CCc2c([nH]c3ccccc23)C1C(F)(F)F (stereo not given) | . | . | - | - | -
Cc1cccc(/C=C\c2nc3ccccc3c(=O)[nH]2)c1 | 12.4 | - | - | - | -
CCOc1ccc(/C=N/NC(=O)c2c(C)n(C)c3ccc(OC)cc23)cc1 | 17 | - | - | - | -
CCCCCn1nc(-c2ccccc2)c2nc3ccccc3nc21 | - | + | - | . | -
O=C1CC(NN2CCCCC2)C(=O)N1c1ccccc1 (stereo not given) | - | - | - | . | -
Cc1ccc(Nc2nc(-c3c(C)nc4ncccn34)cs2)cc1 | 16.8 | - | . | . | -
CCOc1ccc(CNC(=O)CCn2c(=O)oc3ccccc32)cc1 | - | - | - | 3.4 | -
CCO[C@H]1OC(C(=O)NCc2nc3ccccc3[nH]2)=C[C@@H](C2CC2)[C@@H]1CCCO | 22 | - | 122 | - | -
COc1ccc(-n2cnc3cc(NCc4ccccn4)ccc32)cc1 | - | - | . | . | -
Cn1c(-c2ccc3c(c2)OCO3)cnc1NCc1cccc(Cl)c1 | - | - | - | - | -
Nc1ccccc1SCc1cn2ccccc2n1 | - | - | - | - | -
N#Cc1c(N)nc2c(c1-c1ccc3c(c1)OCO3)CCc1ccccc1-2 | 26 | - | - | - | -
CN(C)CCNC(=O)C(=O)C1C(=O)Nc2ccccc21 (stereo not given) | - | - | - | - | -
CN(C)c1ccc(/C=C(/C#N)C(=O)NCc2ccccc2)o1 | - | + | - | 16.1 | -
O=C(NCCNc1nccc(C(F)(F)F)n1)c1cccs1 | . | . | - | - | 9.2
Cc1ccccc1-n1nc(C(=O)c2cccs2)cc(-c2nc3ccccc3[nH]2)c1=N | - | + | - | - | -
COC(=O)CSC1=C(C#N)C(c2ccc(C)o2)CC(=O)N1 (stereo not given) | 17 | - | - | . | -
CC1c2ccsc2CCN1S(=O)(=O)c1cccs1 (stereo not given) | . | . | - | - | -
SMILES | MT stabilizer | Autophagy HCS | bCat nuc transl | Insulin prom up | Wee1 stabilizer
Cc1ccc(C(=O)NCC(=O)N/N=C/c2sccc2C)cc1[N+](=O)[O-] | - | - | - | - | -
CCCC1Cc2nc(Cl)c(C#N)cc2CO1 (stereo not given) | . | . | - | - | -
O=C(Cn1c(=O)oc2ccccc21)Nc1n[nH]c(=S)s1 | . | . | - | - | -
O=C(Cc1cccs1)NCc1cccs1 | - | - | - | . | -
CCCN1CCC(=NNc2ccc(S(N)(=O)=O)cc2[N+](=O)[O-])CC1 | - | - | - | . | -
Cc1c2c(n3c(nc4ccccc43)c1C#N)N(c1ccccc1)CC2 | - | + | - | - | -
C/C=C/COC(=O)c1[nH]c2c(c1C)C(=O)CC(c1ccco1)C2 (stereo not given) | - | . | 154 | . | -
COc1cccc(C2=NOC(C(=O)NCC3CCCO3)C2)c1 (stereo not given) | - | - | - | - | -
c1ccc(Nc2nc(-c3cccnc3)cs2)nc1 | - | - | - | - | -
CCOc1ccccc1N(CC(=O)NCCSc1ccccc1)S(C)(=O)=O | - | - | - | - | 9.1
O=C(/C=C/c1c(Cl)cccc1Cl)N1CCN(c2ncccn2)CC1 | - | - | - | - | -
O=c1c2c(-c3cccs3)csc2ncn1-c1ccc(Br)cc1 | - | - | - | - | 9.1
Cc1cc(C)c2nc(N3CCC(C(=O)NCCCN4CC(C)CC(C)C4)CC3)sc2c1 (stereo not given) | - | + | - | - | -
COC(=O)c1sccc1N(C)S(C)(=O)=O | - | - | - | . | -
O=C(NN1CCCCC1)c1cccc2ccccc12 | - | - | - | - | -
Nc1c(C(=O)Nc2ccccc2F)sc2nc(Cc3ccccc3)cc(C(F)(F)F)c12 | - | + | - | . | -
COCCNC(=O)C(C)N(c1ccc(OC)cc1)S(C)(=O)=O (stereo not given) | - | - | - | - | 10
Cc1ccc(N/C(=C\C(=O)c2ccccc2)C(=O)O)cc1 | - | - | - | . | -
COC(=O)C1=C(NC(=O)c2ccccc2C)CCS1 | - | + | - | - | -
CCOc1ccc(NC(=O)Cn2c(=O)oc3ccccc32)cc1 | - | - | - | 3.64 | -
CCOC(=O)c1ccc(NC(=O)Cn2ncc(Cl)c(Cl)c2=O)cc1 | - | + | . | ? | -
CC(O)CNc1nc2ccccc2n1CC(=O)NC12CC3CC(CC(C3)C1)C2 (stereo not given) | - | - | - | - | -
CC1(C)CC(=O)CC(C)(C)N1OC(=O)c1ccncc1 | - | - | . | . | -
COC(=O)/C=C/c1ccccc1S(=O)(=O)N(Cc1ccccc1)Cc1ccco1 | . | . | 74 | - | .
CSc1nc(N(C)NC(=O)c2ccc(Cl)cc2)c2ccccc2n1 | 19 | - | - | - | -
SMILES | MT stabilizer | Autophagy HCS | bCat nuc transl | Insulin prom up | Wee1 stabilizer
COc1cc(/C=N/NC(N)=O)ccc1OCC(=O)Nc1cc(C)c(C)cc1Br | - | + | - | - | -
CSc1ccc(S(=O)(=O)NCc2ccc(Cl)cc2Cl)cc1 | - | - | . | - | -
O=C(O)c1ccc2c(c1)C(=O)N(c1cccc(-c3nc4ccccc4s3)c1)C2=O | - | - | - | . | 11
CCOC(=O)c1[nH]c(C)c(C(=O)Nc2ccccc2C)c1C | 31 | - | - | - | -
Cc1cc(NC(=O)c2cc3cccc([N+](=O)[O-])c3[nH]2)ccc1F | . | . | - | - | 17
CCOc1ccc(Cc2c(Cl)nc(SC)nc2N(C)C)cc1 | 22.4 | - | - | . | -
CC(C)CC(=O)NC(NC(=S)Nc1sc2c(c1C#N)CCCC2)C(Cl)(Cl)Cl (stereo not given) | - | - | - | - | -
Cc1ccc2oc(=O)c3cc(C(=O)NCCN4CCN(C)CC4)sc3c2c1 | - | - | - | - | 10.4
